Results as given in ChEMBL document CHEMBL1149362, “Diphenyl phosphonate inhibitors for the urokinase-type plasminogen activator: optimization of the P4 position” (J Med Chem, 2006).

Legend:
[1] = target: Prothrombin (Homo sapiens, UniProt P00734); assay: Inhibition of human thrombin
Outline: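 Thrombin from human plasma, approx. 5 mU, in Tris pH 8.3, with a 15-min 37 °C inhibitor preincubation. […] Initial rate is read at 405 nm, duplicates, and IC50 is obtained by four-parameter logistic fitting.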

[2] = target: T1, Urokinase-type plasminogen activator (Homo sapiens, UniProt P00749); assay: Inhibition of human uPA
[3] = target: T2, Coagulation factor X (Bos taurus, UniProt P00743); assay: Inhibition of bovine F10a
T2 sequence (P00743 41-180 limits assumed): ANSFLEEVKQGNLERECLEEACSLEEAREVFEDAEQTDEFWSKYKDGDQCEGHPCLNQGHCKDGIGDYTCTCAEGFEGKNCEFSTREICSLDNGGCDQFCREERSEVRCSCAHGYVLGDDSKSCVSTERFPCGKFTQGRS
T2 sequence (P00743 234-492 limits assumed): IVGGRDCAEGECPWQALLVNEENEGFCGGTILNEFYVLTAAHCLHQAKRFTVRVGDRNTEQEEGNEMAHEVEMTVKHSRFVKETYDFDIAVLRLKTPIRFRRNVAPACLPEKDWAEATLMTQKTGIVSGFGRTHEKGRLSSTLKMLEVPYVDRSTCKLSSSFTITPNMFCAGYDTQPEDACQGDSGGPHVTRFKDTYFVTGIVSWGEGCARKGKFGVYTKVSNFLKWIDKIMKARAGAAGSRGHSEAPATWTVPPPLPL

[4] = target: Plasminogen (Homo sapiens, UniProt P00747); assay: Inhibition of human plasmin
Chain of Plasminogen (P00747 97-580 limits assumed): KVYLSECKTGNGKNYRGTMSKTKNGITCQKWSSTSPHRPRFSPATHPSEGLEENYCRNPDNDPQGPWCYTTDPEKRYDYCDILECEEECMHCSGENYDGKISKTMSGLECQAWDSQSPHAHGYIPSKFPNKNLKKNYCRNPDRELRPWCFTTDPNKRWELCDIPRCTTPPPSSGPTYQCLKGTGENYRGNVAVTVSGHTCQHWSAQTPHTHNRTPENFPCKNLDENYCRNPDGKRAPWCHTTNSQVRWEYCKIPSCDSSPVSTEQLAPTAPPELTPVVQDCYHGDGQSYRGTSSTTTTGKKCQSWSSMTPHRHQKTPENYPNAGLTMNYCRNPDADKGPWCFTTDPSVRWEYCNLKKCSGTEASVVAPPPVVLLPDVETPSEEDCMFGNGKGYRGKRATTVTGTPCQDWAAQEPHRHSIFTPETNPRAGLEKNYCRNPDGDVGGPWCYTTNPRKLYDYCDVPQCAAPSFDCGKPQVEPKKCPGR
Chain of Plasminogen (P00747 581-810 limits assumed): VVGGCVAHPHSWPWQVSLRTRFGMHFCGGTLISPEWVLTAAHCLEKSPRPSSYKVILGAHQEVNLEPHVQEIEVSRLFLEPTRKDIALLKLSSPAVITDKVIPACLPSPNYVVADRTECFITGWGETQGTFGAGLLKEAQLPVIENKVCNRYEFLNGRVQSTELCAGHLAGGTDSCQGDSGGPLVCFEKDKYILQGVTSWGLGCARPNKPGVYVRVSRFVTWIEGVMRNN
Outline: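 Plasmin from human plasma, approx. 5 mU, in Tris pH 7.4, with a 15-min 37 °C inhibitor preincubation. […] Initial rate is read at 405 nm, in duplicate, and IC50 is obtained by four-parameter logistic fitting.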

[5] = target: Tissue-type plasminogen activator (Homo sapiens, UniProt P00750); assay: Inhibition of recombinant tPA
Chain of Tissue-type plasminogen activator (P00750 whole entry): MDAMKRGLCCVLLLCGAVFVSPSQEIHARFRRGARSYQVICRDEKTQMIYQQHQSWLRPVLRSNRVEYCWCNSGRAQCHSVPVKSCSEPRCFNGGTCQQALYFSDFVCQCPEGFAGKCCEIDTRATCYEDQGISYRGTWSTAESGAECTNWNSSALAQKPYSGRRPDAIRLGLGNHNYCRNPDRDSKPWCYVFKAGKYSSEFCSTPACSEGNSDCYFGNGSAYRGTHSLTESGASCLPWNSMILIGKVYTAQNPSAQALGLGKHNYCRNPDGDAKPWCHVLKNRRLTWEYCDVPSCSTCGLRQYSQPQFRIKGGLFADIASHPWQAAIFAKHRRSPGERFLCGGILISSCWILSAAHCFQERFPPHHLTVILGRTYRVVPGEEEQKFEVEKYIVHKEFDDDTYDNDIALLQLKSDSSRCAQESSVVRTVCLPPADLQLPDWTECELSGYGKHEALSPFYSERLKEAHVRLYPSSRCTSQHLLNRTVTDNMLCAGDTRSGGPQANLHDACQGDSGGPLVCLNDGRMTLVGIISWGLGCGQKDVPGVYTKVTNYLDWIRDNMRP
Outline: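 Recombinant tPA, approx. 5 mU, in Tris pH 8.3, is preincubated with inhibitor for 15 min at 37 °C. S-2288 is then added at 1.25 mM (Km 1 mM). Absorbance change is read at 405 nm, in duplicate, and IC50 comes from a four-parameter logistic fit.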

[6] = Selectivity index, IC50 for bovine trypsin/IC50 for human uPA
[7] = Inhibition of bovine trypsin; design: species or system Bos taurus
Outline: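 Bovine trypsin, approx. 5 mU, is preincubated with inhibitor for 15 min at 37 °C. BAPNA substrate is then added at 425 µM (Km 1 mM) in Tris pH 8.2. The pNA release rate is read at 405 nm, duplicate wells, and IC50 comes from a four-parameter logistic fit.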

[8] = species: Homo sapiens; assay: Selectivity index, IC50 for recombinant tPA/IC50 for human uPA
[9] = target: Thrombin and urokinase-type plasminogen activator (Homo sapiens) (UniProt P00734+P00749); assay: Selectivity index, IC50 for human thrombin/IC50 for human uPA; format: protein assay
[10] = species: Homo sapiens; assay: Selectivity index, IC50 for human plasmin/IC50 for human uPA
[11] = target: Coagulation factor X (Bos taurus) (UniProt P00743); assay: (§1) Inhibition of bovine F10a at 250 uM
Chain of Coagulation factor X (Bos taurus) (P00743 41-180 limits assumed): as the sequence (P00743 41-180 limits assumed) above
Chain of Coagulation factor X (Bos taurus) (P00743 234-492 limits assumed): as the sequence (P00743 234-492 limits assumed) above

[12] = Selectivity index, IC50 for bovine F10a/IC50 for human uPA
[13] = Selectivity for mouse uPA over tPA
[14] = Selectivity for mouse uPA over plasmin
[15] = target: T2, Coagulation factor X; assay: as §1
[16] = target: Coagulation factor X (Bos taurus) (UniProt P00743); assay: Inhibition of bovine F10a at 125 uM
[17] = target: T1, Urokinase-type plasminogen activator; assay: Inhibition of mouse uPA; settings: target entry is the homologue from another species

Compound | IC50 [1] | IC50 [2] | IC50 [3] | IC50 [4] | IC50 [5] | Selectivity index [6] | IC50 [7] | Selectivity index [8] | Selectivity index [9] | Selectivity index [10] | inhibition [11] | Selectivity index [12] | Selectivity ratio [13] | Selectivity ratio [14] | IC50 [15] | inhibition [16] | IC50 [17]
C[C@H](NC(=O)[C@@H](CO)NS(=O)(=O)c1cccc2ccccc12)C(=O)NC(Cc1ccc(N=C(N)N)cc1)P(=O)(Oc1ccccc1)Oc1ccccc1 (stereo partly specified) | 6000 nM | 5.8 nM | 96000 nM | 990 nM | 4400 nM |  |  |  |  |  |  |  |  |  |  |  | 
Cc1cccc(C)c1C(=O)N[C@H](CO)C(=O)N[C@@H](C)C(=O)NC(Cc1ccc(NC(=N)N)cc1)P(=O)(Oc1ccccc1)Oc1ccccc1 (stereo partly specified) | 6300 nM | 6 nM |  | 4200 nM | 3600 nM | 40 | 220 nM | 600 | 1000 | 700 | 62% |  |  |  |  |  | 
C[C@H](NC(=O)[C@@H](CO)NS(=O)(=O)Cc1ccccc1)C(=O)NC(Cc1ccc(NC(=N)N)cc1)P(=O)(Oc1ccccc1)Oc1ccccc1 (stereo partly specified) | 770 nM | 3.5 nM | 33000 nM | 37 nM | 280 nM | 90 | 310 nM | 80 | 220 | 11 |  | 9400 |  |  |  |  | 
C[C@H](NC(=O)[C@@H](CO)NS(=O)(=O)c1ccccc1)C(=O)NC(Cc1ccc(NC(=N)N)cc1)P(=O)(Oc1ccccc1)Oc1ccccc1 (stereo partly specified) | 4900 nM | 2.6 nM |  | 1900 nM | 3100 nM | 60 | 160 nM | 1200 | 1900 | 740 | 64% |  |  |  |  |  | 
C[C@H](NC(=O)[C@@H](CO)NS(=O)(=O)c1cccs1)C(=O)NC(Cc1ccc(N=C(N)N)cc1)P(=O)(Oc1ccccc1)Oc1ccccc1 (stereo partly specified) | 4300 nM | 1.5 nM |  | 1540 nM | 3400 nM |  |  |  |  |  |  |  |  |  |  |  | 
Cc1ccccc1C(=O)N[C@H](CO)C(=O)N[C@@H](C)C(=O)NC(Cc1ccc(NC(=N)N)cc1)P(=O)(Oc1ccccc1)Oc1ccccc1 (stereo partly specified) | 15900 nM | 5 nM |  | 7200 nM | 5500 nM | 30 | 140 nM | 1100 | 3200 | 1400 | 57% |  |  |  |  |  | 
C[C@H](NC(=O)[C@@H](CO)NS(=O)(=O)c1cccc2ccccc12)C(=O)NC(Cc1ccc(NC(=N)N)cc1)P(=O)(Oc1ccccc1)Oc1ccccc1 (stereo partly specified) |  |  |  |  |  | 50 | 280 nM | 760 | 1000 | 155 |  | 16600 |  |  |  |  | 
C[C@H](NC(=O)[C@@H](CO)NS(=O)(=O)c1ccc(Br)cc1)C(=O)NC(Cc1ccc(NC(=N)N)cc1)P(=O)(Oc1ccccc1)Oc1ccccc1 (stereo partly specified) | 2980 nM | 6.6 nM | 58000 nM | 900 nM | 3700 nM | 36 | 240 nM | 560 | 451 | 136 |  | 9000 |  |  |  |  | 
C[C@H](NC(=O)[C@@H](CO)NS(=O)(=O)c1ccc(C#N)cc1)C(=O)NC(Cc1ccc(NC(=N)N)cc1)P(=O)(Oc1ccccc1)Oc1ccccc1 (stereo partly specified) |  |  |  |  |  | 70 | 440 nM | 1100 | 1200 | 145 | 53% |  |  |  |  |  | 
Cc1cccc(C(=O)N[C@H](CO)C(=O)N[C@@H](C)C(=O)NC(Cc2ccc(N=C(N)N)cc2)P(=O)(Oc2ccccc2)Oc2ccccc2)c1 (stereo partly specified) | 34000 nM | 4.4 nM |  | 8000 nM | 18000 nM |  |  |  |  |  |  |  |  |  |  |  | 
Cc1ccc(C(=O)N[C@H](CO)C(=O)N[C@@H](C)C(=O)NC(Cc2ccc(NC(=N)N)cc2)P(=O)(Oc2ccccc2)Oc2ccccc2)cc1 (stereo partly specified) | 67000 nM | 7 nM |  | 5000 nM | 16000 nM | 23 | 160 nM | 2300 | 9600 | 700 | 53% |  |  |  |  |  | 
C[C@H](NC(=O)[C@@H](CO)NS(=O)(=O)c1cccs1)C(=O)NC(Cc1ccc(NC(=N)N)cc1)P(=O)(Oc1ccccc1)Oc1ccccc1 (stereo partly specified) |  |  |  |  |  | 65 | 98 nM | 2300 | 2800 | 1000 | 68% |  |  |  |  |  | 
CC(=O)Nc1ccc(OP(=O)(Oc2ccc(NC(C)=O)cc2)C(Cc2ccc(NC(=N)N)cc2)NC(=O)[C@H](C)NC(=O)[C@@H](CO)NC(=O)OCc2ccccc2)cc1 (stereo partly specified) |  |  |  |  |  | 30 | 200 nM | 1000 | 200 | 130 | 58% |  | 5 | 5 |  |  | 
C[C@H](NC(=O)[C@@H](CO)NC(=O)c1cccs1)C(=O)NC(Cc1ccc(NC(=N)N)cc1)P(=O)(Oc1ccccc1)Oc1ccccc1 (stereo partly specified) |  |  |  |  |  | 40 |  | 1900 | 5000 | 1400 |  |  |  |  |  |  | 
C[C@H](NC(=O)[C@@H](CO)NC(=O)C1C2CC3CC(C2)CC1C3)C(=O)NC(Cc1ccc(NC(=N)N)cc1)P(=O)(Oc1ccccc1)Oc1ccccc1 (stereo partly specified) | 6000 nM | 8 nM |  | 5000 nM | 8600 nM | 20 | 160 nM | 1000 | 750 | 600 | 62% |  |  |  |  |  | 
C[C@H](NC(=O)[C@@H](CO)NC(=O)c1ccccc1)C(=O)NC(Cc1ccc(N=C(N)N)cc1)P(=O)(Oc1ccccc1)Oc1ccccc1 (stereo partly specified) | 22000 nM | 5 nM |  | 15000 nM | 15000 nM |  |  |  |  |  |  |  |  |  |  |  | 
C[C@H](NC(=O)[C@@H](CO)NC(=O)OCc1ccccc1)C(=O)NC(Cc1ccc(N=C(N)N)cc1)P(=O)(Oc1ccccc1)Oc1ccccc1 (stereo partly specified) | 20000 nM | 4.3 nM |  | 2000 nM | 4600 nM |  |  |  |  |  |  |  |  |  |  |  | 
Cc1cccc(C(=O)N[C@H](CO)C(=O)N[C@@H](C)C(=O)NC(Cc2ccc(NC(=N)N)cc2)P(=O)(Oc2ccccc2)Oc2ccccc2)c1 (stereo partly specified) |  |  |  |  |  | 40 | 160 nM | 4000 | 7700 | 1800 | 56% |  |  |  |  |  | 
C[C@H](NC(=O)[C@@H](CO)NC(=O)c1cccs1)C(=O)NC(Cc1ccc(N=C(N)N)cc1)P(=O)(Oc1ccccc1)Oc1ccccc1 (stereo partly specified) | 35000 nM | 6.9 nM |  | 10000 nM | 13000 nM |  |  |  |  |  |  |  |  |  | 250000 nM |  | 
C[C@H](NC(=O)[C@@H](CO)NC(=O)OCc1ccccc1)C(=O)NC(CCCNC(=N)N)P(=O)(Oc1ccccc1)Oc1ccccc1 (stereo partly specified) |  |  | 65000 nM |  |  |  |  |  |  |  |  |  |  |  |  |  | 
COc1ccc(S(=O)(=O)N[C@H](CO)C(=O)N[C@@H](C)C(=O)NC(Cc2ccc(NC(=N)N)cc2)P(=O)(Oc2ccccc2)Oc2ccccc2)cc1 (stereo partly specified) | 1670 nM | 5.8 nM | 100000 nM | 1700 nM | 4300 nM | 60 | 360 nM | 740 | 288 | 293 |  | 19000 |  |  |  |  | 
C[C@H](NC(=O)[C@@H](CO)NS(=O)(=O)c1ccc(C#N)cc1)C(=O)NC(Cc1ccc(N=C(N)N)cc1)P(=O)(Oc1ccccc1)Oc1ccccc1 (stereo partly specified) | 7500 nM | 6.2 nM |  | 900 nM | 6600 nM |  |  |  |  |  |  |  |  |  |  |  | 
C[C@H](NC(=O)[C@@H](CO)NC(=O)OCc1ccccc1)C(=O)NC(Cc1ccc(NC(=N)N)cc1)P(=O)(Oc1ccccc1)Oc1ccccc1 (stereo partly specified) |  |  |  |  |  | 70 | 300 nM | 1000 | 4700 | 470 |  |  |  |  |  | 43% | 
C[C@H](NC(=O)[C@@H](CO)NC(=O)OCc1ccccc1)C(=O)NC(CCCN=C(N)N)P(=O)(Oc1ccccc1)Oc1ccccc1 (stereo partly specified) |  |  |  |  |  |  |  | 40 | 8 | 300 |  | 1100 |  |  |  |  | 
C[C@H](NC(=O)[C@@H](CO)NC(=O)c1ccccc1)C(=O)NC(Cc1ccc(NC(=N)N)cc1)P(=O)(Oc1ccccc1)Oc1ccccc1 (stereo partly specified) |  |  |  |  |  | 80 | 400 nM | 3000 | 5400 | 3000 | 45% |  |  |  |  |  | 
CC(=O)Nc1ccc(OP(=O)(Oc2ccc(NC(C)=O)cc2)C(Cc2ccc(N=C(N)N)cc2)NC(=O)[C@H](C)NC(=O)[C@@H](CO)NC(=O)OCc2ccccc2)cc1 (stereo partly specified) | 1500 nM | 6.7 nM |  | 900 nM | 6400 nM |  |  |  |  |  |  |  |  |  |  |  | 410 nM
